Results published in ChEMBL document CHEMBL1157760, “Design, synthesis and anticancer activities of stilbene-coumarin hybrid compounds: Identification of novel proapoptotic agents” (Bioorg Med Chem, 2010).
Calls of active or inactive are those of the source. The calls are words filed in the database; no cut-off is given here.

Tests used:
NCI-H460 [1] = assay: Antiproliferative activity against human H460 cells after 72 hrs; type: functional, cell-based; conditions: NCI-H460, 72 h
Method in brief: (§1)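 Growth inhibition: log-phase tumour cells seeded in duplicate, drug added 24 h after seeding, cells harvested 72 h after exposure and counted with a cell counter. IC50 taken as concentration giving 50% fewer cells than untreated control.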

NCI-H460 [2] = assay: Induction of apoptosis in human H460 cells assessed as cleavage of PARP at 1.5 uM after 24 hrs by Western blot analysis; type: functional, cell-based
Method in brief: (§2)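 After 24 h drug exposure, H460 cells rinsed twice in ice-cold PBS with 0.1 mM sodium orthovanadate and lysed in hot sample buffer. Protein quantified, separated by SDS-PAGE, transferred to nitrocellulose, probed with primary antibodies and HRP secondaries, and detected by enhanced chemiluminescence. Actin served as loading control.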

A-431 = assay: Antiproliferative activity against human A431 cells after 72 hrs; type: functional, cell-based; conditions: A-431, 72 h; method in brief: as §1
NCI-H460 [3] = assay: Increase in CDKp21 protein expression in human H460 cells at 1.5 uM after 24 hrs by Western blot analysis; type: functional, cell-based; method in brief: as §2
NCI-H460 [4] = assay: Induction of apoptosis in human H460 cells at 0.5 to 1.5 uM after 72 hrs by TUNEL assay; type: functional, cell-based
Method in brief: (§3)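 H460 cells exposed 72 h to drug. Floating plus adherent cells fixed in 4% paraformaldehyde for 60 min at room temperature, then resuspended in ice-cold PBS. Fluorescein in situ cell-death (TUNEL) kit used and cells read by flow cytometry. Result given as percent TUNEL-positive cells against untreated control.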

NCI-H460 [5] = assay: Antitumor activity against human H460 cells xenograft model assessed as tumor growth inhibition at 10 to 20 mg/kg, po administered daily; type: functional; conditions: dose mg/kg 10-20
NCI-H460 [6] = assay: Upregulation of cyclin B1 protein expression in human H460 cells at 1.5 uM after 24 hrs by Western blot analysis; type: functional, cell-based; method in brief: as §2
[7] = Antiproliferative activity against human JR8 cells after 72 hrs; type: functional, cell-based; conditions: JR8, 72 h; method in brief: as §1
NCI-H460 [8] = assay: Induction of apoptosis in human H460 cells assessed as cleavage of caspase 3 at 1.5 uM after 24 hrs by Western blot analysis; type: functional, cell-based; method in brief: as §2
NCI-H460 [9] = assay: Induction of apoptosis in human H460 cells assessed as CDKp21-p34CDC2 complex formation at 1.5 uM after 24 hrs by immunoprecipitation assay; type: functional, cell-based
Method in brief: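 H460 cells exposed 24 h at 1.5 µM, lysed in NET buffer (pH 7.4, 0.1% NP40, protease inhibitors) on ice then at 4 °C. Lysate cleared at 10,000g and BCA-quantified. 500 µg immunoprecipitated with anti-cdc2 antibody 2 h at 4 °C, then with protein A-sepharose overnight at 4 °C. Pellets washed, eluted and immunoblotted for p34cdc2 and p21.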

NCI-H460 [10] = assay: Upregulation of p34CDC2 protein expression in human H460 cells at 1.5 uM after 24 hrs by Western blot analysis; type: functional, cell-based; method in brief: as §2
NCI-H460 [11] = assay: Increase in CDKp21 protein expression in human H460 cells at 3 uM after 24 hrs by Western blot analysis; type: functional, cell-based; method in brief: as §2
NCI-H460 [12] = assay: Induction of apoptosis in human H460 cells at 0.3 to 3 uM after 72 hrs by TUNEL assay; type: functional, cell-based; method in brief: as §3
NCI-H460 [13] = assay: Upregulation of cyclin B1 protein expression in human H460 cells at 3 uM after 24 hrs by Western blot analysis; type: functional, cell-based; method in brief: as §2
NCI-H460 [14] = assay: Upregulation of p34CDC2 protein expression in human H460 cells at 3 uM after 24 hrs by Western blot analysis; type: functional, cell-based; method in brief: as §2
NCI-H460 [15] = assay: Cell cycle arrest in human H460 cells assessed as accumulation at G2/M phase after 24 hrs by propidium iodide staining-based flow cytometry; type: functional
Method in brief: (§4)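 H460 cells treated 24 h at 10 and 20 µM (resveratrol), 0.5 and 1.5 µM, or 0.3 and 3 µM, then analysed for cell cycle phase distribution (G1, S, G2/M).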

NCI-H460 [16] = assay: Induction of apoptosis in human H460 cells at 10 to 20 uM after 72 hrs by TUNEL assay; type: functional, cell-based; method in brief: as §3
NCI-H460 [17] = assay: Cell cycle arrest in human H460 cells assessed as accumulation at G2/M phase at 20 uM after 24 hrs by propidium iodide staining-based flow cytometry; type: functional; method in brief: as §4

COc1cc(/C=C/c2cc3ccc(OC)cc3oc2=O)cc(OC)c1
IC50 (NCI-H460 [1]): > 10 µM

COc1cc(/C=C/c2cc(=O)oc3cc(OC)ccc23)cc(OC)c1
Activity (NCI-H460 [2]): Active | IC50 (A-431): 3.44 µM | Activity (NCI-H460 [3]): Active | Activity (NCI-H460 [4]): Active | inhibition (INH) (NCI-H460 [5]): 50% | IC50 (NCI-H460 [1]): 0.45 µM | Activity (NCI-H460 [6]): Active | IC50 [7]: 3.2 µM | Activity (NCI-H460 [8]): Active | Activity (NCI-H460 [9]): Active | Activity (NCI-H460 [10]): Active

COc1ccc2c(/C=C/c3cc(OC)c(OC)c(OC)c3)cc(=O)oc2c1
IC50 (NCI-H460 [1]): > 100 µM

COc1ccc2c(/C=C/c3ccc(OCC=C(C)C)cc3)cc(=O)oc2c1
IC50 (NCI-H460 [1]): > 50 µM

COc1ccc2c(/C=C/c3cc(C)cc(C)c3)cc(=O)oc2c1
Activity (NCI-H460 [11]): Active | Activity (NCI-H460 [12]): Active | IC50 (A-431): 3.5 µM | Activity (NCI-H460 [13]): Active | IC50 (NCI-H460 [1]): 0.29 µM | Activity (NCI-H460 [14]): Active | IC50 [7]: 3.5 µM

O=c1cc(/C=C/c2cc(O)cc(O)c2)c2ccc(O)cc2o1
IC50 (NCI-H460 [1]): 27 µM

COc1cc(/C=C/c2cc(=O)oc3ccccc23)cc(OC)c1
IC50 (NCI-H460 [1]): 2.6 µM

COc1cc(/C=C/c2cc(=O)oc3ccc(OC)cc23)cc(OC)c1
IC50 (NCI-H460 [1]): 11 µM

Oc1ccc(/C=C/c2cc(O)cc(O)c2)cc1 [RESVERATROL]
Activity (NCI-H460 [15]): Dose-dependent effect | Activity (NCI-H460 [16]): inactive | IC50 (NCI-H460 [1]): 12.9 µM | Activity (NCI-H460 [17]): Active

COc1ccc2c(/C=C/c3ccc(OC)c(OC)c3OC)cc(=O)oc2c1
IC50 (NCI-H460 [1]): > 50 µM

COc1cccc(/C=C/c2cc(=O)oc3cc(OC)ccc23)c1
IC50 (NCI-H460 [1]): 12.9 µM
